From paper PMC11931566 (RSC Medicinal Chemistry, 2025)
Like-named read-outs stand apart in the source and are kept apart here.

Assays:
[1] = test system: non-small cell lung cancer cell lines; test: Cell growth inhibition, panel of nine NSCLC cell lines; type: cell-based, human
How it was run: (§1)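 GI50 determined per human cancer cell line, grouped by tumour type, with a 3 μM cut-off applied. Per-panel average GI50 and range were calculated. Fold change was taken as the ratio of the average GI50 to that of a reference antitumor ether lipid.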

58 cancer cell lines = test: Spectrum of anticancer activity, 58 cancer cell lines; type: cell-based, human; details: 10 μM
How it was run: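 Spectrum screen over 58 human cancer cell lines covering leukemia, CNS, prostate, breast, lung and other tumour types, run in the NCI-60 screen at the National Cancer Institute. % growth inhibition per line; counts of lines above 50% and above 100% inhibition, plus mean growth inhibition across the 58 lines.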

[2] = test system: four leukemic cancer cells; test: GI50 evaluation, leukemic cancer cells; type: cell-based, human; details: from average GI50
How it was run: as §1

[3] = test system: seven colon cancer cell lines; test: GI50 evaluation, colon cancer cell lines; type: cell-based, human; details: for GI50: Homo sapiens
How it was run: as §1

[4] = test system: six CNS cancer cell lines; test: GI50 evaluation, CNS cancer cell lines; type: cell-based, human; details: for GI50: Homo sapiens
How it was run: as §1

[5] = test system: ovarian cancer cell lines; test: GI50 evaluation, ovarian cancer cell lines; type: cell-based, human; details: for GI50: Homo sapiens
How it was run: as §1

nine melanoma cell lines = test: GI50 evaluation, melanoma cell lines; type: cell-based, human; details: for GI50: Homo sapiens
How it was run: as §1

[6] = test system: five breast cancer cell lines; test: GI50 evaluation, breast cancer cell lines; type: cell-based, human; details: for GI50: Homo sapiens, read-out: calculated average GI50, breast cancer
How it was run: as §1

HCT15 = test: GI50 evaluation, HCT15 colon adenocarcinoma; type: cell-based, human; details: cut-off value of 3 μM
How it was run: as §1

UO31 = test: GI50 evaluation, UO31 renal cancer; type: cell-based, human; details: cut-off value of 3 μM
How it was run: as §1

ACHN = test: GI50 evaluation, ACHN renal cancer; type: cell-based, human; details: cut-off value of 3 μM
How it was run: as §1

eight renal cancer cells = test: GI50 evaluation, renal cancer cells; type: cell-based, human; details: for GI50: Homo sapiens
How it was run: as §1

[7] = test system: two prostate cancer cell lines; test: GI50 evaluation, prostate cancer cell lines; type: cell-based, human; details: for GI50: Homo sapiens, read-out: calculated average GI50, prostate cancer
How it was run: as §1

HCC2998 = test: GI50 evaluation, HCC2998 colon cancer; type: cell-based; details: Homo sapiens, HCC 2998, read-out: GI50, HCC2998
How it was run: as §1

COLO205 = test: GI50 evaluation, COLO205 colon cancer; type: cell-based; details: Homo sapiens, COLO 205, read-out: GI50, COLO205
How it was run: as §1

H322M = test: Cell growth inhibition; type: cell-based; details: Homo sapiens, NCI-H322M, read-out: % growth inhibition, H322M
How it was run: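 Single-dose screen of non-small cell lung cancer lines (adenocarcinoma, metastatic adenocarcinoma, large cell and squamous carcinoma) with test compound at 10 μM. Read-out is % growth inhibition per cell line. Run as part of the NCI-60 human tumour cell line screen at the National Cancer Institute.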

[8] = Selectivity against normal cells, MRC-5; type: cell-based, human; details: human, MRC-5 normal foetal lung fibroblast cells
[9] = test system: normal human foetal lung fibroblast MRC-5 cell line; test: Selectivity against normal cells, MRC-5; type: cell-based; details: lung cancer cells rather than normal lung cells (MRC-5)
A549 cells [10] = test: Cell cycle distribution analysis; type: cell-based, human; details: 24 h, different concentrations
How it was run: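 A549 lung cancer cells were treated with several concentrations of test compound, stained with propidium iodide for DNA content, and analysed by flow cytometry. Fractions in G0/G1, S and G2/M phases were quantified.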

A549 cells [11] = test: Annexin V-FITC/PI double staining analysis; type: cell-based, human; details: 48 h, different concentrations
How it was run: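 A549 cells were treated with several concentrations of test compound, stained with annexin-V and propidium iodide, and analysed by FACS. Live, early apoptotic, late apoptotic and necrotic populations were quantified as percentages.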

phospho-Rb (p-Rb) = test: Western blot in A549 cells, phospho-Rb; type: cell-based, human; details: 24 h
CDK2 = test: Western blot in A549 cells, CDK2; type: cell-based, human; details: 24 h
CDK4 = test: Western blot in A549 cells, CDK4; type: cell-based, human; details: 24 h
CDK6 = test: Western blot in A549 cells, CDK6; type: cell-based, human; details: 24 h
cyclin D1 = test: Western blot in A549 cells, cyclin D1; type: cell-based, human; details: 24 h
CDK1 = test: Western blot in A549 cells, CDK1; type: cell-based, human; details: western blot (Fig. S1)
CDK7 = test: Western blot in A549 cells, CDK7; type: cell-based, human; details: western blot (Fig. S1)
CDK8 = test: Western blot in A549 cells, CDK8; type: cell-based, human; details: western blot (Fig. S1)
PARP = test: Western blot in A549 cells, PARP and cleaved PARP; type: cell-based, human; details: 24 h
BAX = test: Western blot in A549 cells, BAX; type: cell-based, human; details: 24 h
caspase 8 = test: Western blot in A549 cells, caspase 8; type: cell-based, human; details: 24 h
[12] = Homo sapiens, read-out: GI50 range, non-small cell lung cancer
[13] = Homo sapiens, read-out: calculated average GI50, non-small cell lung cancer
[14] = read-out: GI50 range, colon cancer
[15] = read-out: calculated average GI50, colon cancer
[16] = read-out: GI50 range, CNS cancer
[17] = read-out: calculated average GI50, CNS cancer
[18] = read-out: GI50 range, ovarian cancer
[19] = read-out: calculated average GI50, ovarian cancer
[20] = read-out: calculated average GI50, melanoma
[21] = read-out: GI50 range, renal cancer
[22] = read-out: calculated average GI50, renal cancer

CCCCCCCCCCCCCCCCCCOc1ccccc1CC(=O)OCC[N+](CC)(CC)CC.[I-] [Compound 8]
GI50 [1, 12]: 1100 to 4030 nM | GI50 [1, 13]: 1800 nM | number of cell lines out of 58 inhibited by more than 50% (58 cancer cell lines): 49 | number of cell lines out of 58 inhibited by more than 100% (58 cancer cell lines): 10 | average fold increase compared to the potency of edelfosine, leukemia [2]: 13 fold | GI50 [3, 14]: 1040 to 4390 nM | GI50 [3, 15]: 1880 nM | GI50 [4, 16]: 970 to 1620 nM | GI50 [4, 17]: 1350 nM | fold increase compared to the potency of edelfosine, CNS cancer ([4]; from average GI50): more than 15 fold | GI50 [5, 18]: 920 to 7580 nM | GI50 [5, 19]: 2670 nM | GI50 (nine melanoma cell lines; read-out: GI50 range, melanoma): 880 to 1900 nM | GI50 (nine melanoma cell lines; [20]): 1330 nM | average fold increase compared to the potency of edelfosine, melanoma (nine melanoma cell lines; from average GI50): 29 fold | GI50 [6]: 1430 nM | fold increase compared to the potency of edelfosine, breast cancer ([6]; from average GI50): ~47 fold | GI50 relative to cut-off, HCT15 (HCT15): outside the applied cut-off window | GI50 relative to cut-off, UO31 (UO31): more than the applied cut-off value | GI50 relative to cut-off, ACHN (ACHN): more than the applied cut-off value

CCCCCCCCCCCCCCCCCCOCC(COP(=O)([O-])OCC[N+](C)(C)C)OC (centres unmarked) [edelfosine, reference compound]
GI50 [1, 12]: 7050 to 46800 nM | GI50 [1, 13]: 25200 nM | GI50 [3, 14]: 2380 to 14700 nM | GI50 [3, 15]: 7800 nM | GI50 [4, 16]: 8750 to 58500 nM | GI50 [4, 17]: 21400 nM | GI50 [5, 18]: 6670 to 42300 nM | GI50 [5, 19]: 25200 nM | GI50 (nine melanoma cell lines; read-out: GI50 range, melanoma): 15400 to 98400 nM | GI50 (nine melanoma cell lines; [20]): 38700 nM | GI50 (eight renal cancer cells; [21]): 12100 to 72800 nM | GI50 (eight renal cancer cells; [22]): 25000 nM | GI50 [7]: > 53600 nM | GI50 [6]: > 67200 nM | GI50 (HCC2998): 2380 nM | GI50 (COLO205): 2650 nM

CCCCCCCCCCCCCCCCCCOc1ccccc1CC(=O)OCC[N+]1(C)CCCCC1.[I-] [Compound 10]
GI50 [1, 12]: 1320 to 5780 nM | GI50 [1, 13]: 2350 nM | number of cell lines out of 58 inhibited by more than 50% (58 cancer cell lines): 31 | number of cell lines out of 58 inhibited by more than 100% (58 cancer cell lines): 6 | GI50 [3, 15]: 2160 nM | GI50 [4, 16]: 1390 to 2930 nM | GI50 [4, 17]: 1920 nM | GI50 [5, 18]: 1540 to 18200 nM | GI50 [5, 19]: 6280 nM | GI50 (nine melanoma cell lines; read-out: GI50 range, melanoma): 1700 to 2790 nM | GI50 (nine melanoma cell lines; [20]): 2070 nM | GI50 relative to cut-off, HCT15 (HCT15): outside the applied cut-off window | GI50 relative to cut-off, UO31 (UO31): more than the applied cut-off value | GI50 relative to cut-off, ACHN (ACHN): more than the applied cut-off value

CCCCCCCCCCCCCCCCCCOc1ccccc1CC(=O)OCC[N+](C)(C)C.[I-] [Compound 6]
inhibition at 10 µM (H322M): 33.5% | inhibition at 10 µM ([1]; Homo sapiens, read-out: % growth inhibition (range) against H460, A549, HOP62, HOP92, and H522 cell lines, 10 µM): 88.5 to 114% | GI50 [1, 12]: 1250 to 2170 nM | GI50 [1, 13]: 1620 nM | average fold increase compared to the potency of edelfosine, NSCLC ([1]; from average GI50): 15.5 fold | number of cell lines out of 58 inhibited by more than 50% (58 cancer cell lines): 50 | number of cell lines out of 58 inhibited by more than 100% (58 cancer cell lines): 9 | GI50 [3, 14]: 1590 to 2960 nM | GI50 [3, 15]: 1910 nM | average fold increase compared to the potency of edelfosine, colon cancer ([3]; from average GI50): 4 fold | GI50 [4, 16]: 1230 to 2030 nM | GI50 [4, 17]: 1590 nM | GI50 [5, 18]: 650 to 9840 nM | GI50 [5, 19]: 2640 nM | fold increase compared to the potency of edelfosine, ovarian cancer ([5]; from average GI50): 9.5 fold | GI50 (nine melanoma cell lines; read-out: GI50 range, melanoma): 1570 to 2340 nM | GI50 (nine melanoma cell lines; [20]): 1730 nM | GI50 (eight renal cancer cells; [21]): 490 to 1750 nM | GI50 (eight renal cancer cells; [22]): 1350 nM | average fold increase compared to the potency of edelfosine, renal cancer (eight renal cancer cells; from average GI50): 18.5 fold | GI50 [7]: 1600 nM | fold increase compared to the potency of edelfosine, prostate cancer ([7]; from average GI50): 33.5 fold | GI50 [8]: 16700 nM | selectivity index, average [9]: 10.31 | selectivity index, range [9]: 7.70–13.36 | counts of cells in G0/G1 phase (A549 cells [10]): increased dose-dependently | counts of cells in the S and G2/M phases (A549 cells [10]): decreased in a dose-dependent pattern | apoptosis induction (early apoptosis population) (A549 cells [11]): increase in the portion of cells that entered the early apoptosis state | necrosis (A549 cells [11]): no significant necrosis | formation of phospho-Rb (p-Rb) (phospho-Rb (p-Rb)): inhibited dose-dependently | CDK2 protein level (CDK2): dose-dependent inhibition | CDK4 protein level (CDK4): dose-dependent inhibition | CDK6 protein level (CDK6): dose-dependent inhibition | cyclin D1 protein level (cyclin D1): dose-dependent inhibition | CDK1 protein level (CDK1): no dose-dependent inhibition | CDK7 protein level (CDK7): no dose-dependent inhibition | CDK8 protein level (CDK8): no dose-dependent inhibition | PARP cleavage (PARP): dose-dependent PARP cleavage | BAX level (BAX): dose-dependent upregulation of BAX | caspase 8 cleavage (caspase 8): cleavage of caspase 8

CCCCCCCCCCCCCCCCCCOc1ccccc1CC(=O)OCC[N+]1(C)CCCC1.[I-] [Compound 9]
GI50 [1, 12]: 1220 to 8220 nM | GI50 [1, 13]: 2670 nM | number of cell lines out of 58 inhibited by more than 50% (58 cancer cell lines): 43 | number of cell lines out of 58 inhibited by more than 100% (58 cancer cell lines): 3 | GI50 [3, 15]: 2170 nM | GI50 [4, 16]: 1260 to 2830 nM | GI50 [4, 17]: 1820 nM | GI50 [5, 18]: 1520 to 18900 nM | GI50 [5, 19]: 6300 nM | GI50 (nine melanoma cell lines; read-out: GI50 range, melanoma): 1630 to 2820 nM | GI50 (nine melanoma cell lines; [20]): 2070 nM | GI50 relative to cut-off, HCT15 (HCT15): outside the applied cut-off window | GI50 relative to cut-off, UO31 (UO31): more than the applied cut-off value | GI50 relative to cut-off, ACHN (ACHN): more than the applied cut-off value
